Assay outcomes: PubChem BioAssay, The Scripps Research Institute Molecular Screening Center
This is a sample that favours compounds with a hit; in the whole collection about 4% have one here.
OX1R antag-1 – antagonists of human orexin 1 receptor (OX1R). Orexin/Hypocretin receptor type 1 (Homo sapiens), O43613. OX1R-expressing cells, FRET antagonist read-out. inhibition, % at 6.6 µM. 330,000 compounds, 1.8% hits. AID 485270, 2010; in the data active = inhibition mostly above about 38%, no sharp cut-off; inactive = mostly below about 40%;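 note: 0% = agonist challenge alone and 100% = reference antagonist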
OX1R antag-2 – OX1R (HCRTR1) antagonists, primary screen, fluorescence, CHO/OX1R cells, Fluo-8 calcium, orexin A; AID 434989, 2010; 330,000 compounds, 0.43% hits; Fluo-8 calcium fluorescence; inhibition, % at 5 µM; Orexin/Hypocretin receptor type 1 (Homo sapiens), O43613;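 active = inhibition above its plate's threshold, mean inhibition of all tested compounds on the plate plus 3 SD, cut at about 37% in these data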;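 note: 0% = orexin A challenge wells and 100% = SB-334867-A antagonist wells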
TAAR1 antagonist – human TAAR1 antagonists, primary screen, Fluo-8 calcium fluorescence, CHO RD-HGA16 cells. Trace amine-associated receptor 1 (Homo sapiens), Q96RJ0. antagonist. inhibition, % at 3 µM. 360,000 compounds, 1.5% hits. AID 624466, 2012;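 active = inhibition above a per-plate cutoff, the mean inhibition of test compounds on that plate plus 3 SD, cut at about 49% in these data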;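 note: 0% = DMSO plus EC80 beta-PEA response and 100% = DMSO alone without agonist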
Target sequence (Q96RJ0 whole entry, looked up): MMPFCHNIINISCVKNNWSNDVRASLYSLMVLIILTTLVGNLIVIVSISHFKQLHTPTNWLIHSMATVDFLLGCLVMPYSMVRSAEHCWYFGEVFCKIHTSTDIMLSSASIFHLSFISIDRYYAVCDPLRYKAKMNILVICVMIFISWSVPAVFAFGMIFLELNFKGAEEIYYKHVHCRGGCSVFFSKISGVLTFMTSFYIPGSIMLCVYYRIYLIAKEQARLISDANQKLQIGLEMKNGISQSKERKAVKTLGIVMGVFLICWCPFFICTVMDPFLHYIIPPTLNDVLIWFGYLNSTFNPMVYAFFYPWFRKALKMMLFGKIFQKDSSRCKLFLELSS
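Assay system: RD-HGA16 CHO cells with stable hTAAR1 and Gα16 / Reagent: EC80 β-phenethylamine stimulus / Doses: 3 µM, single point / Timing: dye loading 75 min at 37 °C, then 30 min room temperature / Measured by: Fluo-8 intracellular calcium dye fluorescence, real-time kinetic reads / Controls: vehicle wells and EC80 agonist wells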
TAAR1 agonist – human TAAR1 agonists, primary screen, Fluo-8 calcium fluorescence, CHO RD-HGA16 cells | Trace amine-associated receptor 1 (Homo sapiens), Q96RJ0 | vehicle wells 0%, saturating PEA agonist 100% | activation, % at 3 µM | 360,000 compounds, 0.99% hits | AID 624467, 2012;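 active = activation above the mean activation of all test compounds in the run plus 3 SD, cut at about 38% in these data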
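System: CHO-derived RD-HGA16 cells with stable Gα16 and human TAAR1. Times: 17-24 h plating, Fluo-8 75 min 37 °C, 30 min RT. Measured by: calcium-sensitive Fluo-8 signal, excitation 470-495, emission 515-575 nm. Read-out basis: % activation relative to PEA EC100 response. Control set: DMSO and PEA EC100. Repeats: no replicates (n 1).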
CHO parental Ca – ATP-evoked calcium signal inhibitors, parental CHO, primary screen, counter-screen for OX1R antagonist project, cell-based, fluorescence, Fluo-8 calcium dye; 330,000 compounds, 0.63% hits; parental CHO-K1, ATP-induced calcium, Fluo-8 fluorescence; AID 463079, 2010; inhibition, % at 5.6 µM;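 active = inhibition above that plate's mean sample inhibition plus 3 SD, cut at about 26% in these data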;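 note: 0% = ATP-challenged DMSO wells and 100% = DMSO wells without ATP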
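Test system: untransfected parental CHO cell line; also added: ATP stimulus; dosing: 5.6 µM, single dose; signal: calcium-sensitive Fluo-8 fluorescence; measure: percent inhibition of ATP-evoked calcium rise, normalized to controls; benchmarks: low control ATP plus DMSO, high control DMSO only; replication: one well per compound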
Starred values were filed as active, the others as inactive; . = not tested or not shown.

SMILES	OX1R antag-1	OX1R antag-2	TAAR1 antagonist	TAAR1 agonist	CHO parental Ca
CC(C)c1ccc2c(c1)CCC1C(C)(CN)CCCC21C (stereo not given)	2	-4	6	39*	3
CCC(Oc1ccccc1OC)C(=O)N1CC(=O)Nc2ccccc21 (stereo not given)	17	-11	-22	9	-14
C=CCNc1nc2cc(-c3cccc(Cl)c3)sc2c(=O)n1C	.	.	9	0	.
COc1cccc(N2CCN(C(=O)CCc3nnc4ccc(N5CCCC5)nn34)CC2)c1	15	-4	2	2	-6
O=C(CNC(=O)c1ccco1)OCC(=O)c1ccc(Br)cc1	4	-6	-11	4	-16
Cc1nn(-c2ccc(F)cc2)c2nc(N)c(C#N)c(-c3ccc(O)c(O)c3)c12	.	.	51*	6	.
COc1cccc(COC(=O)C2CCN(S(=O)(=O)c3ccc(C)cc3)CC2)c1OC	9	-10	-22	1	-5
C=CCNC(=O)c1cc2c(=O)n3cc(C)ccc3nc2nc1NCC1CCCO1 (stereo not given)	47*	-9	.	.	7
CC(C)OCCCNc1nc(-c2ccccc2)nc2ccccc12	51*	23	32	2	-17
Cc1cc(C)n(CCOc2ccc(Br)cc2)n1	9	-2	7	1	-5
CCOC(=O)C1CCN(C(=O)c2ccc(OCC(=O)Nc3ccc(OCC)cc3)c(OC)c2)CC1	21	-35	8	2	-11
COc1ccc(C2CC(=O)C(c3cccc(Cl)c3)=CN2Cc2ccccc2)cc1 (stereo not given)	.	.	-14	6	.
COc1ccc2[nH]c3c4c(ccc3c2c1)C(=O)C=CC4=O	.	.	77*	44*	.
CCOCCCn1c(=N)c(S(=O)(=O)c2ccccc2)cc2c(=O)n3cc(C)ccc3nc21	22	-32	-16	-2	-8
COc1ccc(CNC(=O)CN(Cc2ccc(Cl)cc2)S(=O)(=O)c2ccccc2)cc1	7	-29	29	22	-20
CCCCN(C)C(=O)Cn1cnc2sc(C)c(S(=O)(=O)N3CCN(c4ccccc4OC)CC3)c2c1=O	16	-17	23	9	-3
CCOC(=O)Cc1ccc(Nc2nc(NCc3ccccc3)nc3ccsc23)cc1	.	.	72*	2	.
CC(=O)Nc1ccc(Nc2cc(C)c3ccccc3n2)cc1	16	-12	-4	0	-13
COc1cccc(C2NC(=S)N(Cc3ccccc3)C(C)=C2C(C)=O)c1 (stereo not given)	.	.	3	-1	.
O=C(NCCc1c[nH]c2ccccc12)C(=O)c1c[nH]c2ccccc12	12	-4	62*	40*	-18
Cn1nc(CC(=O)Nc2ncc(Br)s2)c2ccccc2c1=O	34	15	29	44*	22
NC(CCc1ccccc1)c1csc(NC(=O)NCCc2ccccc2)n1 (stereo not given)	.	.	46	26	.
Cc1ccc(-n2cc(-c3ccccc3)c3c(N4CCOCC4)ncnc32)cc1	.	.	54*	6	.
Nc1c(C(=O)NCC2CCCO2)c2nc3ccccc3nc2n1-c1ccccc1 (stereo not given)	51	-17	50*	27	-8
Cc1ccc(-c2cc3c(nn2)-c2ccccc2C3=O)cc1	44*	-31	4	2	-18
SMILES	OX1R antag-1	OX1R antag-2	TAAR1 antagonist	TAAR1 agonist	CHO parental Ca
COc1ccc(N(CC(=O)NCCC2=CCCCC2)S(=O)(=O)c2ccccc2)cc1OC	54	2	-13	10	-15
O=C(CN1CCOCC1)Nc1nc(-c2ccc3c(c2)CCN3S(=O)(=O)c2ccccc2)cs1	53	15	53*	20	23
Cc1ccccc1NC(=O)c1cc([N+](=O)[O-])ccc1NCCN1C(=O)CCC1=O	31	-20	6	4	-21
O=C(CCN1C(=O)c2ccc([N+](=O)[O-])cc2C1=O)Nc1cccc(O)c1	46*	10	-4	1	3
O=C(Cc1coc2ccc3ccccc3c12)NCc1ccccc1	27	-14	-1	7	-16
O=C(/C=C/c1ccc(Cl)cc1)Nc1ccc(N2CCCCC2)cc1	3	-17	-5	0	-4
CC(=O)c1cccc(NC(=O)COC(=O)C2=COCCO2)c1	9	-3	-6	0	-6
O=C(Nc1ccc2c(c1)CCCN2C(=O)c1ccccc1)c1ccccc1	12	-17	58*	12	-15
COc1ccc(Cn2c(=N)c(C(=O)NC3CCCCC3)cc3c(=O)n4ccccc4nc32)cc1	22	-32	0	-1	-7
CCN(C[C@H]1N[C@@](C)(C(=O)OC)[C@H]2C(=O)N(C)C(=O)[C@@H]12)C(=O)Nc1ccccc1	-7	-8	-25	3	-7
O=[N+]([O-])c1ccc(NC(=S)NCc2ccc(F)cc2)cc1	27	-22	38	12	74*
COCCCn1c(SCCc2ccccc2)nc2cc(OC)c(OC)cc2c1=N	35	21	56*	11	25
Cc1cccc(-n2c(SCC(=O)NCc3ccc4c(c3)OCO4)nc3ccccc3c2=O)c1	40*	-11	14	1	-10
O=C(C1CCCN(c2ncnc3c2nc2n3CCCCC2)C1)N1CCN(c2ccc(Cl)cc2)CC1 (stereo not given)	6	-19	77*	38*	-11
CCOc1ccc(OCCCC(=O)ON=C(N)c2ccccc2C)cc1	7	-9	7	0	-22
Cc1cccc(NCCC(=O)c2ccc([N+](=O)[O-])cc2)c1C	42*	-17	-13	-2	-10
COC12CC(=O)C(C(C)=O)=C(O)C1(C)c1c(O)c(C)c(O)c(C(C)=O)c1O2 (stereo not given)	.	.	4	6	.
O=C(Nc1cccc([N+](=O)[O-])c1)Nc1cccc([N+](=O)[O-])c1	45	-11	-8	12	34*
COc1cc([N+](=O)[O-])cc(/C=C2/SC(=S)N(Cc3ccccc3)C2=O)c1O	11	68*	47	25	49*
C=CCS(=O)(=O)N1CCCC(Cc2ccccc2C)(C(=O)OCC)C1 (stereo not given)	23	-14	1	0	-11
COc1ccc(Cc2nc3ccc(C(=O)NCC4COCCO4)cc3o2)cc1OC (stereo not given)	7	0	-14	2	-4
COc1ccc(-n2ncc3c(N4CCN(c5cc(C)ccc5C)CC4)ncnc32)cc1	17	-18	103*	-3	-8
